Experimental data taken from ChEMBL document CHEMBL1157343, “Prenylated flavonoids from the heartwood of Artocarpus communis with inhibitory activity on lipopolysaccharide-induced nitric oxide production” (J Nat Prod, 2006).

Columns and labels:
[1] = system: RAW264.7; test: Cytotoxicity against mouse RAW264.7 cells by MTT assay; assay type: cell-based
[2] = system: RAW264.7; test: Inhibition of LPS-induced nitric oxide production in mouse RAW264.7 cells assessed as nitrite accumulation after 20 hrs; assay type: functional, cell-based; details: RAW264.7, 20 h
Summary of the method: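 RAW 264.7 macrophages grown in DMEM with 10% FBS and penicillin-streptomycin at 37 °C, 5% CO2. Plated at 5 × 10⁵ cells/mL in phenol-red-free 10% FBS-DMEM for 24 h, then PBS-washed, refreshed, and given 1 μg/mL LPS ± samples for 20 h. Nitrite in supernatant measured by Griess reaction at 540 nm against a sodium nitrite standard. Inhibition calculated versus vehicle control; IC50 by nonlinear regression. L-NMMA positive control.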

[3] = system: RAW264.7; test: Selectivity index, ratio of CC50 for mouse RAW264.7 cells to IC50 for nitric oxide production in mouse RAW264.7 cells; assay type: functional

IC50 [2]	Compound	IC50 [1]	Ratio CC50/IC50 [3]
12.3 µM	CC(C)=CCc1c(O)ccc2c1O[C@H](c1ccc(O)cc1O)CC2=O	47.9 µM	3.9
18.8 µM	CC1(C)C=Cc2c(ccc(C(=O)/C=C/c3ccc(O)cc3O)c2O)O1	59.2 µM	3.1
> 60 µM	COc1cc2oc3c(c(=O)c2c(O)c1/C=C/C(C)C)C(C=C(C)C)Oc1cc(O)ccc1-3 (stereo not drawn)	46.1 µM	<0.8
18.7 µM	COc1cc2oc(-c3ccc(O)cc3O)c(CC=C(C)C)c(=O)c2c(O)c1/C=C/C(C)C [ARTOCARPIN]	45.3 µM	2.4
42.1 µM	CC(C)=CC1Oc2cc(O)ccc2-c2oc3cc4c(c(O)c3c(=O)c21)C=CC(C)(C)O4 (stereo not drawn) [CUDRAFLAVONE A]	42.1 µM	1
52.3 µM	CC(C)=CCc1c(O)cc2oc(-c3ccc(O)cc3O)c(CC=C(C)C)c(=O)c2c1O [CUDRAFLAVONE C]	59.2 µM	1.1
9.3 µM	C/C(=C/Cc1c(O)ccc(C(=O)/C=C/c2ccc(O)cc2)c1O)COC(=O)/C=C/c1ccc(O)cc1 [GEMICHALCONE B]	35.1 µM	3.8
23.9 µM	COc1cc(/C=C/C(=O)OC/C(C)=C\Cc2c(O)ccc(C(=O)/C=C/c3ccc(O)cc3O)c2O)ccc1O [GEMICHALCONES C]	37.6 µM	1.6
6.4 µM	CC(C)=CCc1c(O)ccc(C(=O)/C=C/c2ccc(O)cc2)c1O [ISOBAVACHALCONE]	16.4 µM	2.6
16.4 µM	CC(C)=CCc1c(O)ccc(C(=O)/C=C/c2ccc(O)cc2O)c1O [MORACHALCONE A]	58 µM	3.5
19.2 µM	CNC(=N)NCCC[C@H](N)C(=O)O [TILARGININE]	> 50 µM	>2.6
